Consider four compounds from ChEMBL document CHEMBL5329172, “Chloroacetamide fragment library screening identifies new scaffolds for covalent inhibition of the TEAD·YAP1 interaction” (RSC Med Chem, 2023).

The source made the active and inactive calls. The rule behind the calls is not given here.

Experiment [1] has as its target T1, YAP1-TEAD4 (Homo sapiens, UniProt Q15561). In words: Inhibition of GST-tagged TEAD4 (217 to 434 residues) (unknown origin) expressed in Escherichia coli BL21 (DE3) cells/FAM-labelled YAP1 (60 to 99 residues)(unknown origin) protein-protein interaction preincubated for 48 hrs at 4 degree C with TEAD4 followed by fluorescent labelled YAP1 addition by fluorescence polarization assay. Put shortly:
(§1)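 Time-course FP: 64 nM TEAD4 was preincubated with varying compound concentrations for 0.5, 6, 24 or 48 h at 4 °C in PBS with 0.01% Triton X-100. 16 nM FAM-YAP1 60–99 peptide was then added and polarization read at 485/535 nm, n = 2. Inhibition was taken relative to no-compound and no-protein controls.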
In general terms: In fluorescence polarisation assays a small probe gives low polarisation when free and higher when bound to something large.

Experiment [2] addresses T2, YAP1-TEAD4 (Homo sapiens) (UniProt P46937+Q15561). Kind of experiment: Covalent inhibition of GST-tagged TEAD4 (217 to 434 residues) (unknown origin) expressed in Escherichia coli BL21 (DE3) cells/FAM-labelled YAP1 (60 to 99 residues)(unknown origin) protein-protein interaction assessed as protein-compound adduct formation by second order rate constant, kinact/ki ratio at 100 uM incubated for 0.5 to 6 hrs at 4 degree C followed by mass spectrometry analysis. The settings on record: time 0.5-6 hrs. In short, it runs like this:
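Kinetics by MS: 2.5 μM TEAD4 was incubated at 4 °C with 3.1–100 μM compound. Aliquots were quenched with 0.1 M formic acid at set times from 0.5 h upward and analysed by whole-protein MS. Adduct relative to unreacted protein was fit to 100×(1−e^(−kobs·t)) to give kobs. kobs versus concentration was fit hyperbolically for kinact and KI, or linearly for kinact/KI where no plateau was reached.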

The species named for another experiment is Homo sapiens. Kind of experiment: Inhibition of GST-tagged TEAD4 C367S mutant (unknown origin) expressed in Escherichia coli BL21 (DE3) cells/FAM-labelled YAP1 (60 to 99 residues)(unknown origin) protein-protein interaction preincubated for 24 hrs at 4 degree C with TEAD4 C367S mutant followed by fluorescent labelled YAP1 addition by fluorescence polarization assay. Put shortly:
(§2)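 FP: 64 nM TEAD4, TEAD4C367S, TEAD2 or TEAD3, or 250 nM TEAD1, was preincubated with compound for 24 h at 4 °C in PBS with 0.01% Triton X-100. FAM-YAP1 60–99 peptide (disulfide-crosslinked) was then added at 16 nM final. Polarization was read at ex 485/em 535 nm. Percent inhibition was taken relative to no-compound and no-protein controls. The single-point primary screen used 50 μM.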

Experiment [3] has as its target T1, YAP1-TEAD4. In words: Inhibition of GST-tagged TEAD4 (217 to 434 residues) (unknown origin) expressed in Escherichia coli BL21 (DE3) cells/FAM-labelled YAP1 (60 to 99 residues)(unknown origin) protein-protein interaction preincubated for 0.5 hrs at 4 degree C with TEAD4 followed by fluorescent labelled YAP1 addition by fluorescence polarization assay. In short, it runs like this:
as §1

The target in experiment [4] is T1, YAP1-TEAD4. In words: Inhibition of GST-tagged TEAD4 (217 to 434 residues) (unknown origin) expressed in Escherichia coli BL21 (DE3) cells/FAM-labelled YAP1 (60 to 99 residues)(unknown origin) protein-protein interaction preincubated for 6 hrs at 4 degree C with TEAD4 followed by fluorescent labelled YAP1 addition by fluorescence polarization assay. Put shortly:
as §1

The target in experiment [5] is T1, YAP1-TEAD4. Kind of experiment: Inhibition of GST-tagged TEAD4 (217 to 434 residues) (unknown origin) expressed in Escherichia coli BL21 (DE3) cells/FAM-labelled YAP1 (60 to 99 residues)(unknown origin) protein-protein interaction preincubated for 24 hrs at 4 degree C with TEAD4 followed by fluorescent labelled YAP1 addition by fluorescence polarization assay. In short, it runs like this:
as §2

Experiment [6] deals with T2, YAP1-TEAD4 (Homo sapiens). In words: Covalent inhibition of GST-tagged TEAD4 (217 to 434 residues) (unknown origin) expressed in Escherichia coli BL21 (DE3) cells/FAM-labelled YAP1 (60 to 99 residues)(unknown origin) protein-protein interaction assessed as protein-compound adduct formation at 100 uM incubated for 24 hrs at 4 degree C followed by mass spectrometry analysis. Put shortly: (§3)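 Intact-protein MS: 2.5 μM protein (TEAD4 217–434 with GST cleaved, TEAD4C367S, TEAD1 209–426, TEAD2 217–447 or TEAD3 210–427) incubated with 100 μM compound in PBS for 24 h at 4 °C. Samples were centrifuged to remove precipitate, desalted on a C3 reverse-phase column with a water/acetonitrile 0.1% formic acid gradient, and masses were read by Q-TOF. Adduct peaks were reported as percent.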

The target of experiment [7] is T2, YAP1-TEAD4 (Homo sapiens). Kind of experiment: Covalent inhibition of GST-tagged TEAD4 (217 to 434 residues) (unknown origin) expressed in Escherichia coli BL21 (DE3) cells/FAM-labelled YAP1 (60 to 99 residues)(unknown origin) protein-protein interaction assessed as second protein-compound adduct formation at 100 uM incubated for 24 hrs at 4 degree C followed by mass spectrometry analysis. In short, it runs like this:
as §3

Experiment [8] has as its target T2, YAP1-TEAD4 (Homo sapiens). Kind of experiment: Inhibition of GST-tagged TEAD4 (217 to 434 residues) (unknown origin) expressed in Escherichia coli BL21 (DE3) cells/FAM-labelled YAP1 (60 to 99 residues)(unknown origin) protein-protein interaction assessed maximum inhibition preincubated for 0.5 hrs at 4 degree C with TEAD4 followed by fluorescent labelled YAP1 addition by fluorescence polarization assay. In short, it runs like this:
as §1

The next experiment deals with S2. In words: Inhibition of uPAR (unknown origin) expressed in S2 cells/FAM-labelled alpha-helical peptide AE-147 (unknown origin) protein-protein interaction preincubated for 24 hrs at 4 degree C with uPAR followed by fluorescent labelled AE-147 addition by fluorescence polarization assay. The settings on record: Homo sapiens. Put shortly:
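Counter-screen FP: 250 nM uPAR lacking the GPI anchor (from S2 cells) was preincubated with compound for 24 h at 4 °C in PBS with 0.01% Triton X-100. AE-147-FAM peptide was then added at 100 nM final and polarization read at ex 485/em 535 nm.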

In experiment [9] the target is T2, YAP1-TEAD4 (Homo sapiens). In words: Inhibition of GST-tagged TEAD4 (217 to 434 residues) (unknown origin) expressed in Escherichia coli BL21 (DE3) cells/FAM-labelled YAP1 (60 to 99 residues)(unknown origin) protein-protein interaction assessed as maximum inhibition at 50 uM preincubated for 24 hrs at 4 degree C with TEAD4 followed by fluorescent labelled YAP1 addition by fluorescence polarization assay. Put shortly:
as §2

The next experiment addresses TEAD2-YAP1 (Homo sapiens, UniProt Q15562). In words: Inhibition of TEAD2 (217 to 447 residues) (unknown origin) expressed in Escherichia coli BL21 (DE3) cells/FAM-labelled YAP1 (60 to 99 residues)(unknown origin) protein-protein interaction preincubated for 24 hrs at 4 degree C with compound followed by fluorescent labelled YAP1 addition by fluorescence polarization assay. Put shortly:
as §2

In experiment [10] the target is TEAD2-YAP1 (Homo sapiens) (UniProt P46937+Q15562). Kind of experiment: Inhibition of TEAD2 (217 to 447 residues) (unknown origin) expressed in Escherichia coli BL21 (DE3) cells/FAM-labelled YAP1 (60 to 99 residues)(unknown origin) protein-protein interaction assessed as maximum inhibition at 50 uM preincubated for 24 hrs at 4 degree C with compound followed by fluorescent labelled YAP1 addition by fluorescence polarization assay. Put shortly: as §2
Sequence of TEAD2-YAP1 (Homo sapiens) (P46937 whole entry, looked up, the tested form may be a part): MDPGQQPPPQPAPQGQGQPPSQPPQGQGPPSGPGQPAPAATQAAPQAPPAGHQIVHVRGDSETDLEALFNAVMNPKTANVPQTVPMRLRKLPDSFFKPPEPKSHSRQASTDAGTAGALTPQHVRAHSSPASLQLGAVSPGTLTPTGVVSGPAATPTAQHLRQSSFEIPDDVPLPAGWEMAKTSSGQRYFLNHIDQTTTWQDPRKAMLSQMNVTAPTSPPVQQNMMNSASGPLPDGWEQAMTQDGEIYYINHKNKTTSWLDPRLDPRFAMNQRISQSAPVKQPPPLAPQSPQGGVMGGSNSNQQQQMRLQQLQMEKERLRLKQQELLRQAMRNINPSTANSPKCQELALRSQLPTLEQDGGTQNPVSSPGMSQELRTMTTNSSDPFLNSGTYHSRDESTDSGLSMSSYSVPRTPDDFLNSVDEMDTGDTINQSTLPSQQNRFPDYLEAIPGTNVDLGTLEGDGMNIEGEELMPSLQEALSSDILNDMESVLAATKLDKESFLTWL
Sequence of TEAD2-YAP1 (Homo sapiens) (Q15562 whole entry, looked up, the tested form may be a part): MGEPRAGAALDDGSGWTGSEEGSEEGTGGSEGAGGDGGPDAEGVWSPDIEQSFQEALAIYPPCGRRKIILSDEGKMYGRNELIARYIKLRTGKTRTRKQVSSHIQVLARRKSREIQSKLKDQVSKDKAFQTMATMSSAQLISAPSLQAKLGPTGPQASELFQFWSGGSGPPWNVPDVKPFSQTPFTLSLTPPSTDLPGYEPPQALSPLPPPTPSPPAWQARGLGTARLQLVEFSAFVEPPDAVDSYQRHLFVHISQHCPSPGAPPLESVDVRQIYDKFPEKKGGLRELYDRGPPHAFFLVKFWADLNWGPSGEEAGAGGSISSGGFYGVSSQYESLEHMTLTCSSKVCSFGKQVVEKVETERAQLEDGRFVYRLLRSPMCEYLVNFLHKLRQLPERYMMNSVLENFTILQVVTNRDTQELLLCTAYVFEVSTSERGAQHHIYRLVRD

Sequence of TEAD2-YAP1 (P46937 whole entry, the tested form may be a part): as the sequence (P46937 whole entry, looked up, the tested form may be a part) above
Sequence of TEAD2-YAP1 (Q15562 whole entry, the tested form may be a part): as the sequence (Q15562 whole entry, looked up, the tested form may be a part) above
T1 sequence (P46937 whole entry, the tested form may be a part): as the sequence (P46937 whole entry, looked up, the tested form may be a part) above
T1 sequence (Q15561 whole entry, the tested form may be a part): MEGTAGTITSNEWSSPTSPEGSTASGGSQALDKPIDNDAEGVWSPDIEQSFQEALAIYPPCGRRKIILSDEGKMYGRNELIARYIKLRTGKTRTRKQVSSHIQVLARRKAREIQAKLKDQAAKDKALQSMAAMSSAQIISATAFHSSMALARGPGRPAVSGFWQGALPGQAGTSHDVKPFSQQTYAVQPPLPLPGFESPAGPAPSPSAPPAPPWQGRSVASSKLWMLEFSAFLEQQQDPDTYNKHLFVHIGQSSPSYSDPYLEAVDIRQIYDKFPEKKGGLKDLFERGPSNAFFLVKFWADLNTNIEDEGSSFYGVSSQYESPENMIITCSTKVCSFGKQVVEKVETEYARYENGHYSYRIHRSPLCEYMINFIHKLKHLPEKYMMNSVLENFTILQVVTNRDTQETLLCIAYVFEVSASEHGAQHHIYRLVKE

Broadly, the IC50 is the midpoint of a concentration-inhibition curve. For the compound `O=C(NCCc1ccccc1)C(c1cccs1)N(C(=O)CCl)c1cccc(Cl)c1` (stereo not drawn), the half-maximal inhibitory concentration (IC50) was 0.9 µM on YAP1-TEAD4 [1], 9.7 µM against YAP1-TEAD4 [3], 4.6 µM at YAP1-TEAD4 [4] and 1.4 µM on YAP1-TEAD4 [5]. In addition, the Ratio in [2] is 5.1 M⁻¹ s⁻¹. Also, the inhibition result in the experiment filed under Homo sapiens and in the experiment with S2 was “inactive” throughout. The percent protein-compound adduct formation in experiment [6] stood at 55%. The percent second protein-compound adduct in experiment [7] was determined as 18%. Also, the Imax in experiment [8] is 37%; in experiment [9] it was 31%.

For the compound `CCS(=O)(=O)Oc1ccc(CN(Cc2ccc(F)cc2)C(=O)CCl)cc1`, the concentration for half-maximal inhibition (IC50) was determined as 5.3 µM on YAP1-TEAD4 [1], 54.5 µM at YAP1-TEAD4 [4], 22 µM at TEAD2-YAP1 and 4.2 µM on YAP1-TEAD4 [5]. Moreover, the Ratio in [2] was found to be 1.3 M⁻¹ s⁻¹. Further, the inhibition result in the experiment filed under Homo sapiens and in the experiment on S2 was “inactive” throughout. Also, the Imax in [10] is 22%; in experiment [9], 37%. For the same compound, the percent protein-compound adduct formation in experiment [6] was determined as 46%. Besides, the percent second protein-compound adduct in experiment [7] turned out to be 11%.

For the compound `COc1cccc(C2CC(Cc3cccs3)=NN2C(=O)CCl)c1OC` (stereo not drawn), the 50% inhibitory concentration (IC50) on YAP1-TEAD4 [1] was found to be 2.6 µM; at YAP1-TEAD4 [3], 23.6 µM; against YAP1-TEAD4 [4] it was 10.2 µM; on TEAD2-YAP1, 3.1 µM; at YAP1-TEAD4 [5], 3.3 µM. Besides, in [2], the Ratio came to 8.3 M⁻¹ s⁻¹. Further, the inhibition result in the experiment filed under Homo sapiens and with S2 was “inactive” in each case. For the same compound, the figures for the Imax in experiment [10], in experiment [8] and in [9] were 35%, 53% and 48%, respectively. The percent protein-compound adduct formation in experiment [6] was found to be 78%. In experiment [7], the percent second protein-compound adduct was 15%.

For the compound `Cc1ccc(C2=NN(C(=O)CCl)C(c3ccco3)C2)cc1` (stereo not drawn), the half-maximal inhibitory concentration (IC50) at YAP1-TEAD4 [1] came out at 1.4 µM; against YAP1-TEAD4 [3], 18.1 µM; against YAP1-TEAD4 [4] it was 5.9 µM; at TEAD2-YAP1 it was 2.3 µM; against YAP1-TEAD4 [5] it was 2.2 µM. The Ratio in experiment [2] stood at 13.5 M⁻¹ s⁻¹. Further, the inhibition result in the experiment filed under Homo sapiens and in the experiment on S2 was “inactive” in each case. In addition, the values for the Imax in [10], in [8] and in [9] were 29%, 35% and 40%, respectively. Also, in experiment [6], the percent protein-compound adduct formation worked out at 85%. For the same compound, the percent second protein-compound adduct in experiment [7] amounted to 15%.
